Sampled rows, rich in hits. Any-hit rate of the full collection: about 3.8%.
hERG protect: compounds protecting human hERG from proarrhythmic drug block; Q12809; CHO-hERG, FluxOR thallium flux, dofetilide IC70 present; activation (rescue from dofetilide block), less the hit threshold, % at 10 µM; hit rate 0.51% among 310,000;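 active = activation above the mean of controls blocked by dofetilide plus 5 SD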;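 also: thallium influx through hERG after potassium depolarization seen as dye fluorescence rise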
KCNQ1 inh: inhibitors of human KCNQ1 potassium channel; P51787; CHO-K1 KCNQ1, FluxOR thallium flux fluorescence; stronger effect = higher value; B-score at 10 µM; hit rate 1.3% among 310,000; AID 2642;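 active = compounds whose thallium flux B-score, printed positive for inhibition, exceeds three library SD while starting fluorescence stays within three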;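 also: channel opened by potassium depolarization with thallium stimulus after 20 min compound exposure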
KCNK9 block: human KCNK9 channel inhibition | AID 488922 | Q9NPC2 | HEK293 KCNK9, FluxOR thallium flux fluorescence; stronger effect = lower value | B-score at 10 µM | hit rate 1.2% among 310,000;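 active = ratio B-score over 3 SD below the library mean, with starting fluorescence within 5 SD of its mean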;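 also: negative B-score means less thallium flux so channel inhibition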
KCNK3 inh: human KCNK3 channel inhibition, primary screen. O14649. CHO-KCNK3 thallium flux, FluxOR fluorescence; stronger effect = lower value. B-score at 10 µM. hit rate 0.84% among 340,000. AID 602410;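 active = B-score under library mean minus 4 SD, starting fluorescence ratio at most library mean plus 5 SD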;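 also: more negative B-score means stronger inhibition of thallium flux through KCNK3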
Target sequence (O14649 whole entry, looked up): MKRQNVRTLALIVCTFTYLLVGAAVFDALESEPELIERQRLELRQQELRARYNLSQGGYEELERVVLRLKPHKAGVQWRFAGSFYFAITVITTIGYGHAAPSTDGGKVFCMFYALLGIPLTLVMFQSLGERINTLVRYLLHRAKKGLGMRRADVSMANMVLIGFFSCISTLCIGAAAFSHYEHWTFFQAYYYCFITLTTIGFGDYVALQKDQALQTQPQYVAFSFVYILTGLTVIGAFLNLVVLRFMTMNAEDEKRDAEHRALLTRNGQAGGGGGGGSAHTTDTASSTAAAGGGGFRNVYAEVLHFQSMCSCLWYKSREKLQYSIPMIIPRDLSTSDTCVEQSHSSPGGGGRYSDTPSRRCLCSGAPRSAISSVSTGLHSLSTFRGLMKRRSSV
Kir21 inh: blocks the mouse Kir2.1 inward-rectifier potassium channel. P35561. hit rate 0.85% among 310,000. B-score at 10 µM. AID 1672. HEK293-Kir2.1, FluxOR thallium flux fluorescence; stronger effect = lower value;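 active = fluorescence ratio B-score at or below minus 3 SD of library scores, with starting-brightness B-score within 2 SD, cut at about -4.2 in these data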;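 also: channel flux triggered by added potassium and thallium sulfate stimulus; B-score of peak minus minimum fluorescence over baseline after thallium stimulus; more negative B-score means stronger Kir2.1 block with less thallium influx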
KCNQ1 act: human KCNQ1 channel potentiation or activation. AID 2648. CHO-K1 KCNQ1, thallium flux FluxOR fluorescence; stronger effect = higher value. B-score at 10 µM. hit rate 0.35% among 310,000;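 active = fluorescence ratio B-score, a plate-corrected score, at least three library SD, with initial intensity B-score within 5 SD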
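Material: CHO-K1 cells stably expressing KCNQ1. Medium: assay buffer for compound exposure, DMSO matched across wells. Reagent: K+/Tl+ depolarizing stimulus. Compound dosing: single-concentration screen. Times: 37 °C overnight plating, 90-min dark dye load, 20-min compound pretreatment. Technique: FluxOR Tl+ flux fluorescence.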
KCNK9 block conf: human KCNK9 inhibitor confirmation | shares compounds with KCNK9 block | HEK293 KCNK9 cells, FluxOR thallium flux fluorescence | inhibition, % at 10 µM | hit rate 43% among 4,900;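 active = thallium signal inhibited by more than 5 SD of the compound-free buffer control wells, on both duplicate plates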
Kir2-1 spec: mouse Kir2.1 off-target activity of KCNK9 modulators; Kir2.1 cells, FluxOR thallium flux fluorescence; inhibition, % at 10 µM; hit rate 4% among 4,900; shares compounds with KCNK9 block;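 active = thallium signal drop more than 5 SD beyond the mean of the no-compound control wells, seen in both duplicate plates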;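 also: signal is fluorescence rise after thallium addition divided by baseline fluorescence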
HEK293 Tl ctr: second check of KCNK9 modulator effects in non-induced HEK293 cells; shares compounds with KCNK9 block; AID 492997; FluxOR thallium flux; hit rate 40% among 4,900; inhibition, % at 10 µM;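 active = thallium signal drop beyond 5 SD of the untreated control mean, on both duplicate plates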
Hits are given with their value; – = inactive; · = no result given.

SMILES	hERG protect	KCNQ1 inh	KCNK9 block	KCNK3 inh	Kir21 inh	KCNQ1 act	KCNK9 block conf	Kir2-1 spec	HEK293 Tl ctr
CC1=NN(c2nc(-c3ccc(C)cc3)cs2)C(=O)C1N=Nc1cccc(O)c1 (configuration not stated)	–	–	–	–	–	–	·	·	·
CCOc1ccc(-c2c(=O)n(OCc3nc4ccccc4[nH]3)c3ccccc3[n+]2[O-])cc1	–	–	–	–	–	–	·	·	·
CCCCCCCC(=O)NNC(=O)c1c(O)c2ccccc2n(CC)c1=O	–	–	–	–	–	–	–	–	–
O=C1ON=C(c2ccc(Cl)cc2)/C1=C/c1ccc(O)cc1	–	8	–	·	-6.1	–	–	–	–
CN(C(=O)c1c[nH]c(=O)cc1C(F)(F)F)c1ccc(Cl)c(Cl)c1	–	–	–	–	–	–	·	·	·
Cc1ccccc1NS(=O)(=O)c1cc(C(=O)N2CCCC2)ccc1Cl	–	–	–	–	–	–	·	·	·
O=C1[C@H]2[C@H](C=CC[C@H]2C(=O)N2CCN(c3ccccc3)CC2)CCN1Cc1ccccc1	–	–	–	–	–	–	·	·	·
CC1Nc2ncnc(N3CCc4ccccc4C3)c2N(Cc2ccc(Cl)cc2)C1=O (configuration not stated)	–	–	-11	–	–	–	34%	–	30%
O=C(Nc1ccc(F)cc1F)c1sccc1SCc1cccc(C(F)(F)F)c1	–	8	-12	–	–	–	68%	42%	50%
CSc1nc2ccccc2cc1/C=C(\C#N)c1ccccc1	–	–	-13	–	–	–	54%	–	42%
O=C(COC(=O)c1ccc2[nH]c3c(c2c1)CCCC3)NC1CCS(=O)(=O)C1 (configuration not stated)	–	–	–	–	–	–	·	·	·
OCC1(CCCc2ccccc2)CCN(C2CCSCC2)CC1	–	–	–	–	–	–	·	·	·
Cc1cccc(Nc2nc(N)nc(-c3oc4ccccc4c3C)n2)c1	–	–	-8.9	–	–	–	35%	–	–
CC(C)C[C@H](NC(=O)OC(C)(C)C)C(=O)N/N=C/C1=Cc2ccccc2OC1C (some centres not stated)	–	–	-11	–	–	–	68%	–	32%
CC1=NNC(=O)/C1=C\c1cn(-c2ccccc2)nc1-c1ccccc1	–	–	–	–	–	–	–	–	–
COc1ccc2cc(C3c4cc(OC)c(OC)cc4CCN3C(=O)c3ccco3)c(=O)[nH]c2c1 (configuration not stated)	–	–	–	–	–	–	·	·	·
COC(=O)C1=C(C)N(CCc2ccc(OC)c(OC)c2)C(=O)/C1=C\c1ccc(O)cc1	–	–	–	–	–	–	·	·	·
CC(=O)Nc1cccc(-c2nc3ccc(NC(C)=O)cc3[nH]2)c1	–	–	–	–	–	–	·	·	·
COc1ccc(C2C=C(Nc3ccccc3)C(=O)N2c2ccccc2)cc1OC (configuration not stated)	–	–	-10.8	–	–	–	62.0%	–	33.5%
Cc1nnc(NC(=O)CSc2nnc(Cc3cccn3C)n2CCc2ccccc2)s1	–	–	–	–	–	–	·	·	·
Cn1c(=O)c2c(SC3CCCC3)nc(C3CC3)nc2n(C)c1=O	–	–	–	–	–	–	·	·	·
Clc1nc(-c2ccccn2)nc2scc(-c3ccccc3)c12	–	–	–	–	–	–	·	·	·
COc1ccc(C)cc1S(=O)(=O)n1cnc2ccccc21	–	–	–	–	–	–	·	·	·
CCCn1c(NC(=O)c2ccc(Cl)c(S(=O)(=O)N3CCCC3)c2)nc2ccccc21	–	–	-8.9	–	–	–	40%	–	–
CCCCOC(=O)CCc1c(C)[nH]c(=S)[nH]c1=O	–	–	–	–	–	–	·	·	·
SMILES	hERG protect	KCNQ1 inh	KCNK9 block	KCNK3 inh	Kir21 inh	KCNQ1 act	KCNK9 block conf	Kir2-1 spec	HEK293 Tl ctr
C=CCOC(=O)c1cn(CC)c2nc(C)ccc2c1=O	–	–	–	–	–	–	·	·	·
CC1(C)C(C=C(Cl)Cl)C1C(=O)N/N=C/c1ccccc1F (configuration not stated)	–	–	-9.5	–	–	–	–	–	27%
CC1CCN(c2ccccc2NC(=S)NC(=O)C(C)(C)C)CC1	–	–	-10	–	–	–	42%	–	33%
O=c1cc(CN2CCc3ccccc32)c2ccc(O)cc2o1	–	–	–	–	–	–	·	·	·
Cc1ncc([N+](=O)[O-])n1CC(=O)NC1CCCCC1	–	–	–	–	–	–	·	·	·
N#CC(c1ccccc1)c1ccc2c(C(F)(F)F)cc(C(F)(F)F)nc2n1 (configuration not stated)	–	–	–	–	–	–	·	·	·
O=C(Cn1c(=O)n(Cc2ccco2)c(=O)c2c3c(sc21)CCCCC3)Nc1ccccc1	–	6	–	–	–	–	–	–	34%
COc1ccc(C)cc1Nc1n[n+](-c2ccccc2)c(-c2c(Cl)cccc2Cl)s1	–	11	-15	·	–	–	64%	33%	36%
CCCn1cnc2scc(-c3ccc(C)c(C)c3)c2c1=O	–	–	–	–	–	–	–	–	–
CCc1nnc(NS(=O)(=O)c2ccc(N/C=C(\C=O)c3nc4cc(Cl)ccc4o3)cc2)s1	–	–	–	–	–	–	–	–	–
Cc1cccc(OCCC(=O)Nc2ccc(C)c(S(=O)(=O)N3CCCCC3)c2)c1	–	–	–	–	–	–	–	–	–
COc1cccc(Nc2nc(N)nc(-c3oc4ccccc4c3C)n2)c1	–	–	-10	–	–	–	38%	–	–
N#Cc1c(NC(=O)C(=O)NCCCN2CCOCC2)sc2c1CCC2	–	–	–	–	–	–	·	·	·
N#Cc1c(Sc2ncc(C(F)(F)F)cc2Cl)nsc1C/C=N\OCc1ccccc1Br	–	–	–	–	–	–	–	–	–
Cc1ccccc1N1C(=O)C(Oc2ccc(Cl)cc2)C1CNCCCOC(C)C (configuration not stated)	–	–	–	–	–	–	·	·	·
O=C1Nc2ccc([N+](=O)[O-])cc2C1(O)N1CCCCC1 (configuration not stated)	–	–	–	–	–	–	·	·	·
O=C(Nc1cccnc1)c1ccc2nc(-c3ccccc3)c(-c3ccccc3)nc2c1	–	–	-11	–	–	–	42%	–	40%
COc1ccc(CCNC(=O)CSc2cccc3cccnc23)cc1OC	–	–	–	–	–	–	·	·	·
Cc1nc2c(ccc3nc(NC(=O)C(c4ccccc4)c4ccccc4)sc32)s1	–	–	-9.8	–	–	–	–	–	–

High-throughput results (PubChem)
